Measured values as given in ChEMBL document CHEMBL5154772, “Biological Investigation of a Water-Soluble Isoginkgetin-Phosphate Analogue, Targeting the Spliceosome with In Vivo Antitumor Activity” (J Med Chem, 2022).
Calls of active or inactive are those of the source. The calls are words filed in the database; no cut-off is given here.

Columns and labels:
Format in all cases: functional, cell-based
[1] = system: U2OS; assay: Antitumor immunity against human U2OS cells assessed as decrease in ATP by measuring reduction in quinacrine green fluorescence intensity at 3 uM pretreated for 24 hrs by live fluorescence microscopic analysis
[2] = system: U2OS; assay: Antitumor immunity against human U2OS cells expressing CALR-GFP fusion protein assessed as accumulation CALR-GFP fusion protein at 3 uM measured upto 24 hrs by live cell microscopic analysis
[3] = system: U2OS; assay: Antitumor immunity against human U2OS cells expressing HMGBI-GFP fusion protein assessed as accumulation HMGBI-GFP fusion protein at 3 uM measured upto 24 hrs by live cell microscopic analysis
[4] = system: MCA-205; assay: Induction of B3Z T-cell activation cocultured with mouse MCA-205 cells expressing SL8 epitope assessed as increase in intron-derived SL8 antigen presentation at 2 to 10 uM measured after 18 hrs; conditions: dose 2-10 µM
Method in brief: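 MCA205 cells transfected with YFP-Globin-SL8-intron plasmid (pCDNA3 empty-vector control). 24 h later, treated 18 h. Washed, then 5x10^4 cells co-cultured with 1x10^5 SL8/H-2Kb-specific B3Z CD8+ T-cell hybridoma for 18 h at 37 °C. Cells lysed, β-galactosidase read with 40 µM MUG substrate over 3 h at room temperature. Normalised to unspecific B3Z activation. At least three biological replicates, Student's t-test.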

SMILES | Activity [1] | Activity [2] | Activity [3] | Activity [4]
O=C1c2c(O)ccc(O)c2C(=O)c2c(NCCNCCO)ccc(NCCNCCO)c21 | Active | Active | Active | –
COc1cc(-c2ccc(=O)[nH]n2)ccc1OC(F)F | – | – | – | Active
